Measured values published in ChEMBL document CHEMBL4732237, “Discovery of 4-alkoxy-2-aryl-6,7-dimethoxyquinolines as a new class of topoisomerase I inhibitors endowed with potent in vitro anticancer activity” (2021).

What was measured:
Assay type in all cases: functional
[1] = tested on: MDA-MB-435; assay: Growth inhibition of human MDA-MB-435 cells incubated for 48 hrs by sulforhodamine B assay
Summary of the method: (§1)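 NCI five-dose screen covering 0.01–100 µM, prepared as 10-fold or ½-log dilutions from DMSO stock. Cells in RPMI 1640 with 5% FBS were exposed for 48 h at 37 °C after 24 h preincubation. Adherent cells were fixed with TCA (final 10%) and suspension cells were settled before fixing. Stain was SRB, read at 515 nm. GI50 = 50% reduction in net protein increase versus control, with Tz taken at drug addition.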

[2] = tested on: NCI-H322M; assay: Growth inhibition of human NCI-H322M cells incubated for 48 hrs by sulforhodamine B assay
Summary of the method: (§2)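 NCI five-dose screen (0.01–100 µM; five concentrations plus control). Cells grown in RPMI 1640/5% FBS/2 mM L-glutamine and preincubated 24 h, with time-zero plates TCA-fixed. Drug exposure 48 h at 37 °C, followed by SRB protein staining and reading at 515 nm. GI50 is the concentration at [(Ti-Tz)/(C-Tz)]×100 = 50.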

[3] = tested on: COLO 205; assay: Growth inhibition of human COLO 205 cells incubated for 48 hrs by sulforhodamine B assay; summary of the method: as §1
[4] = tested on: SF-539; assay: Growth inhibition of human SF-539 cells at 10 uM incubated for 48 hrs by sulforhodamine B assay relative to control; settings: read-out: GI
Summary of the method: (§3)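 NCI one-dose screen. Cells grown in RPMI 1640 with 5% FBS and 2 mM L-glutamine, plated and incubated 24 h at 37 °C, 5% CO2. DMSO-dissolved drug added, then 48 h further incubation. Adherent cells fixed with cold TCA, suspension cells fixed after settling. Stained with 0.4% SRB, absorbance read at 515 nm. Reported as percent growth relative to no-drug control and time-zero cell number.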

[5] = tested on: SN12C; assay: Growth inhibition of human SN12C cells at 10 uM incubated for 48 hrs by sulforhodamine B assay relative to control; settings: read-out: GI; summary of the method: as §3
[6] = tested on: OVCAR-8; assay: Growth inhibition of human OVCAR-8 cells incubated for 48 hrs by sulforhodamine B assay; summary of the method: as §2
[7] = tested on: HCT-15; assay: Growth inhibition of human HCT-15 cells incubated for 48 hrs by sulforhodamine B assay; summary of the method: as §1
[8] = tested on: Hs-578T; assay: Growth inhibition of human HS-578T cells incubated for 48 hrs by sulforhodamine B assay; summary of the method: as §1
[9] = tested on: A498; assay: Growth inhibition of human A498 cells at 10 uM incubated for 48 hrs by sulforhodamine B assay relative to control; settings: read-out: GI
Summary of the method: (§4)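 NCI one-dose screen across a 59-line panel. Cells were grown in RPMI 1640 with 5% FBS and 2 mM L-glutamine, plated and pre-incubated 24 h, then exposed to drug for 48 h at 37 °C, 5% CO2. Adherent cells were fixed with cold TCA (10% final), stained with 0.4% SRB in 1% acetic acid and read at 515 nm. Result is percent growth relative to no-drug control and time-zero cell count.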

[10] = tested on: UACC-257; assay: Growth inhibition of human UACC-257 cells at 10 uM incubated for 48 hrs by sulforhodamine B assay relative to control; settings: read-out: GI; summary of the method: as §4
[11] = tested on: K562; assay: Growth inhibition of human K562 cells incubated for 48 hrs by sulforhodamine B assay; summary of the method: as §1
[12] = tested on: UACC-62; assay: Growth inhibition of human UACC-62 cells incubated for 48 hrs by sulforhodamine B assay
Summary of the method: (§5)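 NCI five-dose assay, with drug stocks in DMSO diluted in medium to five concentrations (10-fold or ½-log series). Cells in RPMI 1640/5% FBS were pre-incubated 24 h, and time-zero plates were TCA-fixed at drug addition. After 48 h at 37 °C, cells were TCA-fixed, SRB-stained and read at 515 nm. GI50 is from [(Ti-Tz)/(C-Tz)]×100 = 50, TGI from Ti = Tz, and LC50 from [(Ti-Tz)/Tz]×100 = -50.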

[13] = tested on: NCI-H522; assay: Growth inhibition of human NCI-H522 cells at 10 uM incubated for 48 hrs by sulforhodamine B assay relative to control; settings: read-out: GI; summary of the method: as §3
[14] = tested on: EKVX; assay: Growth inhibition of human EKVX cells incubated for 48 hrs by sulforhodamine B assay; summary of the method: as §1
[15] = tested on: SK-MEL-28; assay: Growth inhibition of human SK-MEL-28 cells at 10 uM incubated for 48 hrs by sulforhodamine B assay relative to control; settings: read-out: GI; summary of the method: as §3
[16] = tested on: A549; assay: Growth inhibition of human A549 cells incubated for 48 hrs by sulforhodamine B assay; summary of the method: as §1
[17] = tested on: DU-145; assay: Growth inhibition of human DU-145 cells incubated for 48 hrs by sulforhodamine B assay; summary of the method: as §1
[18] = tested on: KM12; assay: Growth inhibition of human KM12 cells at 10 uM incubated for 48 hrs by sulforhodamine B assay relative to control; settings: read-out: GI
Summary of the method: (§6)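 NCI-60 single-dose screen. Cells were grown in RPMI 1640 with 5% FBS and 2 mM L-glutamine and plated 24 h before drug addition. Compound was added at one concentration in DMSO-derived medium and incubated for 48 h at 37 °C in 5% CO2. Read-out was SRB protein stain at 515 nm. Result is percent growth versus the no-drug control and the time-zero cell count; values below 0 indicate lethality.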

[19] = tested on: SNB-19; assay: Growth inhibition of human SNB-19 cells incubated for 48 hrs by sulforhodamine B assay; summary of the method: as §2
[20] = tested on: A498; assay: Growth inhibition of human A498 cells incubated for 48 hrs by sulforhodamine B assay; summary of the method: as §5
[21] = tested on: SN12C; assay: Growth inhibition of human SN12C cells incubated for 48 hrs by sulforhodamine B assay; summary of the method: as §2
[22] = tested on: SNB-75; assay: Growth inhibition of human SNB-75 cells incubated for 48 hrs by sulforhodamine B assay; summary of the method: as §2
[23] = tested on: SK-MEL-5; assay: Growth inhibition of human SK-MEL-5 cells at 10 uM incubated for 48 hrs by sulforhodamine B assay relative to control; settings: read-out: GI; summary of the method: as §3
[24] = tested on: SK-OV-3; assay: Growth inhibition of human SK-OV-3 cells at 10 uM incubated for 48 hrs by sulforhodamine B assay relative to control; settings: read-out: GI; summary of the method: as §3
[25] = tested on: MDA-MB-231; assay: Growth inhibition of human MDA-MB-231 cells incubated for 48 hrs by sulforhodamine B assay; summary of the method: as §1
[26] = tested on: TK-10; assay: Growth inhibition of human TK-10 cells at 10 uM incubated for 48 hrs by sulforhodamine B assay relative to control; settings: read-out: GI; summary of the method: as §4
[27] = tested on: T47D; assay: Growth inhibition of human T47D cells at 10 uM incubated for 48 hrs by sulforhodamine B assay relative to control; settings: read-out: GI; summary of the method: as §4
[28] = tested on: TK-10; assay: Growth inhibition of human TK-10 cells incubated for 48 hrs by sulforhodamine B assay; summary of the method: as §5
[29] = tested on: KM12; assay: Growth inhibition of human KM12 cells incubated for 48 hrs by sulforhodamine B assay; summary of the method: as §1
[30] = tested on: RXF 393; assay: Growth inhibition of human RXF 393 cells at 10 uM incubated for 48 hrs by sulforhodamine B assay relative to control; settings: read-out: GI; summary of the method: as §3
[31] = tested on: MCF7; assay: Growth inhibition of human MCF7 cells incubated for 48 hrs by sulforhodamine B assay; summary of the method: as §1
[32] = tested on: HOP-62; assay: Growth inhibition of human HOP-62 cells at 10 uM incubated for 48 hrs by sulforhodamine B assay relative to control; settings: read-out: GI; summary of the method: as §6
[33] = tested on: HOP-62; assay: Growth inhibition of human HOP-62 cells incubated for 48 hrs by sulforhodamine B assay; summary of the method: as §1
[34] = tested on: SK-OV-3; assay: Growth inhibition of human SK-OV-3 cells incubated for 48 hrs by sulforhodamine B assay; summary of the method: as §2

Row | Structure (SMILES) | GI50 [1] | GI50 [2] | GI50 [3] | GI50 [6] | GI50 [7] | GI50 [8] | GI50 [11] | GI50 [12] | GI50 [14] | GI50 [16] | GI50 [17] | GI50 [19] | GI50 [20] | GI50 [21] | GI50 [22] | GI50 [25] | GI50 [28] | GI50 [29] | GI50 [31] | GI50 [33] | other results
1 | COc1cc2nc(-c3ccc(Cl)cc3)cc(OCCCN3CCCCC3)c2cc1OC | 2440 nM | 4420 nM | 582 nM | 1770 nM | 604 nM | 2110 nM | 1220 nM | 1940 nM | 1470 nM | 1900 nM | 2540 nM | 2980 nM | 1400 nM | 946 nM | 1980 nM | 666 nM | 3730 nM | 3070 nM | 1560 nM | 2370 nM | inhibition of growth at 10 µM [4]: 62%; inhibition of growth at 10 µM [5]: 62%; inhibition of growth at 10 µM [9]: 62%; inhibition of growth at 10 µM [10]: 62%; inhibition of growth at 10 µM [13]: 62%; inhibition of growth at 10 µM [15]: 62%; inhibition of growth at 10 µM [18]: 62%; inhibition of growth at 10 µM [23]: 62%; inhibition of growth at 10 µM [24]: 62%; inhibition of growth at 10 µM [26]: 62%; inhibition of growth at 10 µM [27]: 62%; inhibition of growth at 10 µM [30]: 62%; inhibition of growth at 10 µM [32]: 62%
2 | COc1cc2nc(-c3ccc(C(F)(F)F)cc3)cc(OCCCN3CCCCC3)c2cc1OC | 1230 nM | 8700 nM | 406 nM | 734 nM | 399 nM | 2150 nM | 578 nM | 1820 nM | 803 nM | 722 nM | 1840 nM | 2820 nM | 1850 nM | 668 nM | 1960 nM | 536 nM | 7800 nM | 2920 nM | 1160 nM | 947 nM | GI50 [34]: 2300 nM
3 | COc1cc2nc(-c3ccc(C(F)(F)F)cc3)cc(OCCCN3CCOCC3)c2cc1OC | 1200 nM | 10500 nM | 529 nM | 1950 nM | 520 nM | 2250 nM | 1180 nM | 628 nM | 1610 nM | 1040 nM | 10100 nM | 2910 nM | 1510 nM | 675 nM | 2460 nM | 498 nM | 13900 nM | 3420 nM | 1550 nM | 1670 nM | GI50 [34]: 5040 nM
4 | COc1cc2nc(-c3ccc(C(F)(F)F)cc3)cc(OCCCN3CCC(O)CC3)c2cc1OC | 2760 nM | 10200 nM | 456 nM | 1660 nM | 667 nM | 3750 nM | 1790 nM | 2610 nM | 1030 nM | 1650 nM | 4960 nM | 10500 nM | 2370 nM | 1440 nM | 2580 nM | 919 nM | 11500 nM | 6870 nM | 2570 nM | 1800 nM | GI50 [34]: 10600 nM
5 | COc1cc2nc(-c3ccc(Cl)cc3)cc(OCCCN3CCOCC3)c2cc1OC | 1900 nM | > 100000 nM | 620 nM | 2150 nM | 754 nM | 2400 nM | 2710 nM | 2260 nM | 1730 nM | 2020 nM |  |  | 1590 nM | 1300 nM | 2060 nM | 1010 nM |  | 3870 nM | 2490 nM | 1980 nM | inhibition of growth at 10 µM [4]: 62%; inhibition of growth at 10 µM [5]: 62%; inhibition of growth at 10 µM [9]: 62%; inhibition of growth at 10 µM [10]: 62%; inhibition of growth at 10 µM [13]: 62%; inhibition of growth at 10 µM [15]: 62%; inhibition of growth at 10 µM [18]: 62%; inhibition of growth at 10 µM [23]: 62%; inhibition of growth at 10 µM [24]: 62%; inhibition of growth at 10 µM [26]: 62%; GI50 [34]: 3000 nM; inhibition of growth at 10 µM [27]: 62%; inhibition of growth at 10 µM [30]: 62%; inhibition of growth at 10 µM [32]: 62%
